Variants at the floor of the assay were thinned out.
B1: tRNA (parent)
chain: GUUCCGUUGGCGUAAUGGUAACGCGUCUCCCUCCUAAGGAGAAGACUGCGGGUUCGAGUCCCGUACGGAACG

Variants of: B1
Assay: yeast fitness relative to wild type (ratio to wild type); higher = fitter; tRNA-Arg(CCU), competitive growth, 37 C, YPD
Outline: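 Gene amplicons from the start population and from each of six end populations were read by 100-nucleotide paired-end sequencing. Those end populations came from pooled Saccharomyces cerevisiae strains carrying tRNA-Arg(CCU) gene variants at the native locus, competed in YPD at 37°C for 24 hours. Fitness relative to wild type was worked out from changes in genotype frequencies. Genotypes needed ≥ 100 starting reads, and estimates < 0.5 were set to 0.5.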

| Variant | yeast fitness |
| --- | --- |
| C11U A40C | 0.755 |
| C11U A14G C31A A42G | ≤ 0.5 |
| C11G U13G C60U | ≤ 0.5 |
| C11U A14U C24G G44A C49U | ≤ 0.5 |
| C11G G25A C27U | 0.687 |
| C11U A21C C22G | 0.657 |
| C11U A20U G38A G51A U54A | 0.527 |
| C11G U59A C61A | ≤ 0.5 |
| C11U A14G U19A | 0.658 |
| C11G U19A A21G C27U G39C C60A | ≤ 0.5 |
| C11U A21U U35A A36U | ≤ 0.5 |
| C11U A21C C22A C66A | ≤ 0.5 |
| C11G G17C C29U G51A | 0.625 |
| C11G G67U A69C | 0.528 |
| C11U A14C G17A G23A C29G A42C G56A C62U | ≤ 0.5 |
| C11G G39A A40C C60U G68U | ≤ 0.5 |
| C11U A14U C34U | ≤ 0.5 |
| C11U A36U G48C U54C | ≤ 0.5 |
| C11G G52A A69C | ≤ 0.5 |
| C11G G17A A20U C33G G38C | ≤ 0.5 |
| C11G U32G C33U A37U A65G | 0.627 |

| Variant | yeast fitness |
| --- | --- |
| C11U A21G C24A G52A C60A A69G | 0.523 |
| C11G C66U A69C | ≤ 0.5 |
| C11G U13G C61U | ≤ 0.5 |
| C11U A21G C24A G52A | ≤ 0.5 |
| C11G U16A A42G A57U | ≤ 0.5 |
| C11G G17U A21U A42U | ≤ 0.5 |
| C11U A15U A57G A69C | ≤ 0.5 |
| C11U A14C C27G C31U C49G G58C | ≤ 0.5 |
| C11G G50A C66G | ≤ 0.5 |
| C11G U35A G63C | 0.602 |
| C11G G17A U19C | ≤ 0.5 |
| C11G G41A U47A C49U U59C G67C A70U | ≤ 0.5 |
| C11G U16A A20G C30A | ≤ 0.5 |
| C11G G56C G67U | ≤ 0.5 |
| C11U A14C G23A U26C C55U | ≤ 0.5 |
| C11U A37C C49U | ≤ 0.5 |
| C11G G41A G67U G68C | 0.569 |
| C11U A36G A43C | 0.546 |
| C11G G18U C22U C33U A43G | ≤ 0.5 |
| C11G U16A C31A A42G | 0.573 |
| C11G U13G C30U A37G A40U A57U | ≤ 0.5 |

| Variant | yeast fitness |
| --- | --- |
| C11U A36C U64A A70C | ≤ 0.5 |
| C11G G38A G58A C60U | ≤ 0.5 |
| C11G U13C C27A U35A G48A U59C | ≤ 0.5 |
| C11G U32C G48A C60G | ≤ 0.5 |
| C11U A21U C46A | 0.685 |
| C11G G18C C49U | ≤ 0.5 |
| C11G G41C A42C A43U | ≤ 0.5 |
| C11G G41A A70G | ≤ 0.5 |
| C11U A21U C66U | 0.816 |
| C11G U32G A57C C62U C66U | 0.556 |
| C11G U32A | ≤ 0.5 |
| C11U A21C A42G A69C | ≤ 0.5 |
| C11U A21C A70G | ≤ 0.5 |
| C11G U26C C31A A43U C61A | ≤ 0.5 |
| C11U A20U C24U C33G U47A C49U | 0.557 |
| C11U A14U G18A C31U C46G U47A A65C | ≤ 0.5 |
| C11U A14G C27G C31U | 0.618 |
| C11G G12A C27U A43G G67A | 0.606 |
| C11U A14G C24G C27U G41A A42C | ≤ 0.5 |
| C11U A21G A43C | 0.649 |
| C11U A15C A21G C24G U28A | ≤ 0.5 |

| Variant | yeast fitness |
| --- | --- |
| C11G G58A A69U | 0.571 |
| C11U A21C A42G C61U | ≤ 0.5 |
| C11U A15C C27A G39C G48A | 0.546 |
| C11U A20U C22A U53G | ≤ 0.5 |
| C11G U28A G39A G48A G67C | ≤ 0.5 |
| C11U A20C A69C | 0.627 |
| C11G G51U | 0.601 |
| C11U A37U C60U | 0.539 |
| C11U A15G A36U A43U C46G C62A | 0.635 |
| C11U A40C A43U U53A | ≤ 0.5 |
| C11U A14U C24G A42G | 0.54 |
| C11G U13G A65C | ≤ 0.5 |
| C11G U32G A69C A70U | ≤ 0.5 |
| C11U A21C C27G G44A A65U | ≤ 0.5 |
| C11U A14G C31A C55U G68A | ≤ 0.5 |
| C11G U16A C49A | ≤ 0.5 |
| C11G U28A C31G G38A C49A A69G | 0.559 |
| C11U A15G G18A C31A A36G C61G | 0.513 |
| C11U A14G C24G C27U G41A A42C C66U | ≤ 0.5 |
| C11G G25A U35C A36U | ≤ 0.5 |
| C11U A37C | 0.724 |

From the RNAGym collection of RNA variant scans (doi:10.1126/science.aae0568)
